The values that follow come from ChEMBL document CHEMBL4251543, “Identification of potent tricyclic prodrug S1P1 receptor modulators” (Medchemcomm, 2017).

Data set [1] relates to Rattus norvegicus. In words: Immunosuppressive activity in Lewis rat assessed as reduction in blood lymphocytes count at 2 mg/kg, po after 48 hrs relative to control. It is filed as functional. On the set-up: scale not given: the % may be the effect or the level left. Summed up: (§1)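 Oral dosing in Lewis rats, with PEG300 as vehicle, given as solution or suspension adjusted for free test article if salt forms are used. Blood sampled at several time points. Lymphocytes counted on a hematology analyzer. Result is the reduction in circulating lymphocyte percentage versus the vehicle group at each time, averaged per group (n = 2).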

In data set [2] the test system is Rattus norvegicus. Briefly: Immunosuppressive activity in Lewis rat assessed as reduction in blood lymphocytes count at 2 mg/kg, po after 4 hrs relative to control. It is filed as functional. Details: scale not given: the % may be the effect or the level left. The method in brief: as §1
Data set [3] has as its system Rattus norvegicus. In words: Immunosuppressive activity in po dosed Lewis rat assessed as reduction in blood lymphocytes after 24 hrs. It is filed as functional. The method in brief: as §1
The nature of data set [4]: Half life in Lewis rat at 2 mg/kg, po after 72 hrs. It is filed as ADME, organism-based. To be noted: in vivo.
Data set [5] in a line: Prodrug conversion in Lewis rat blood assessed as formation phosphate metabolite at 2 mg/kg, po after 4 hrs. It is filed as ADME, organism-based. The note with it: in vivo.
Data set [6] in a line: Prodrug conversion in Lewis rat blood assessed as parent compound levels at 2 mg/kg, po after 4 hrs. It is filed as ADME, organism-based. The note with it: in vivo, read-out: Drug metabolism.
Data set [7] is described as follows: Prodrug conversion in Lewis rat blood assessed as formation phosphate metabolite at 2 mg/kg, po after 24 hrs. It is filed as ADME, organism-based. The note with it: in vivo.
A short description of data set [8]: Prodrug conversion in Lewis rat blood assessed as formation phosphate metabolite at 2 mg/kg, po after 48 hrs. The note with it: in vivo. It is filed as ADME, organism-based.
Data set [9] is described as follows: Prodrug conversion in Lewis rat blood assessed as parent compound levels at 2 mg/kg, po after 24 hrs. The note with it: in vivo, read-out: Drug metabolism. Type of data set: ADME, organism-based.
Data set [10] has as its system Rattus norvegicus. Briefly: Immunosuppressive activity in Lewis rat assessed as reduction in blood lymphocytes count at 2 mg/kg, po after 24 hrs relative to control. Type of data set: functional. On the set-up: scale not given: the % may be the effect or the level left. Summed up: as §1
The species named for data set [11] is Mus musculus. Briefly: Pulmonary toxicity in mouse assessed as increase in BAL protein levels at ED50. Type of data set: organism-based. To be noted: in vivo.
A short description of data set [12]: Prodrug conversion in Lewis rat blood assessed as parent compound levels at 2 mg/kg, po after 48 hrs. To be noted: in vivo, read-out: Drug metabolism. Type of data set: ADME, organism-based.
The species named for data set [13] is Mus musculus. Briefly: Pulmonary toxicity in mouse assessed as increase in BAL protein levels at 5 times ED50. Type of data set: organism-based. To be noted: in vivo.
Data set [14] is filed under the species Mus musculus. In words: Pulmonary toxicity in mouse assessed as increase in BAL protein levels at 15 times ED50. To be noted: in vivo. It is filed as organism-based.
In data set [15] the target is Sphingosine 1-phosphate receptor 3 (Homo sapiens, UniProt Q99500). Briefly: Agonist activity at human EDG3-Ga15-bla expressed in HEK293T cells after 45 mins by [35S]GTPgammaS binding assay. It is filed as functional, cell-based. The method in brief:
(§2)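 Membranes from S1P1/CHO or EDG3-Ga15-bla HEK293T cells (final protein 3 µg/well) incubated with compound (11-point, 3-fold dilution) and [35S]GTP 0.2 nM final in 20 mM HEPES pH 7.5, 10 mM MgCl2, 150 mM NaCl, 1 mM EGTA, 1 mM DTT, 10 µM GDP, 0.1% fatty acid free BSA, 10 µg/ml saponin, 45 min at room temperature. Filter capture, scintillation counting; EC50 taken at 50% of each compound's Ymax.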

In data set [16] the test system is Cardiac muscle cell. In words: Toxicity in human inducible pluripotent stem cell derived cardiomyocytes assessed as reduction in beating rate at 1 nM after 20 mins by multi-electrode array electrophysiology study. Type of data set: cell-based. To be noted: 0.001 µM. The method in brief:
(§3)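 hiPSC cardiomyocytes were grown 7 days at 7% CO2 on gelatin, then co-cultured with 10% cardiac fibroblasts for 7 days on laminin-coated 9-well MEA plates until they formed a beating monolayer. After 20-60 min equilibration at 37 °C, compound was added in maintenance medium (DMSO or NaOH vehicle below 0.1% or 30 µM). Field potentials were recorded at 10 kHz from 28 electrodes/well for at least 2 h. Reported as mean change in beating rate versus control, mean ± SD of ≥3 experiments.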

The subject of data set [17] is Cardiac muscle cell. In words: Toxicity in human inducible pluripotent stem cell derived cardiomyocytes assessed as reduction in beating rate at 10 nM after 20 mins by multi-electrode array electrophysiology study. Type of data set: cell-based. To be noted: 0.01 µM. The method in brief: as §3
Data set [18] concerns the target Sphingosine 1-phosphate receptor 1 (Homo sapiens, UniProt P21453). Briefly: Agonist activity at human S1P1 receptor expressed in CHO cell membranes after 45 mins by [35S]GTPgammaS binding assay. Type of data set: functional. Summed up: as §2
The nature of data set [19]: Half life in rat. It is filed as ADME, organism-based. The note with it: in vivo.
The species entered for data set [20] is Mus musculus. In words: Pulmonary toxicity in mouse assessed as increase in BAL protein levels at 30 times ED50. The note with it: in vivo. Type of data set: organism-based.
The species named for data set [21] is Mus musculus. In words: Pulmonary toxicity in mouse assessed as increase in BAL protein levels at 60 times ED50. Type of data set: organism-based. To be noted: in vivo.
The species named for data set [22] is Mus musculus. In words: Pulmonary toxicity in mouse assessed as increase in BAL protein levels up to 10 times ED50. It is filed as organism-based. The note with it: in vivo.
The species named for data set [23] is Mus musculus. Briefly: Pulmonary toxicity in mouse assessed as increase in BAL protein levels at 20 times ED50 relative to control. Type of data set: organism-based. The note with it: in vivo.

A word on the ED50: it is the dose that gives a 50% effect, or the effect in half of the subjects. One may read the half-life as the time needed for the level to fall by half in the phase considered. As usually defined, the EC50 is the concentration that produces a half-maximal response. For orientation: Emax means the greatest response seen or fitted, relative to the assay's reference.

Sphingosine 1-phosphate receptor 1, sequence (P21453 whole entry): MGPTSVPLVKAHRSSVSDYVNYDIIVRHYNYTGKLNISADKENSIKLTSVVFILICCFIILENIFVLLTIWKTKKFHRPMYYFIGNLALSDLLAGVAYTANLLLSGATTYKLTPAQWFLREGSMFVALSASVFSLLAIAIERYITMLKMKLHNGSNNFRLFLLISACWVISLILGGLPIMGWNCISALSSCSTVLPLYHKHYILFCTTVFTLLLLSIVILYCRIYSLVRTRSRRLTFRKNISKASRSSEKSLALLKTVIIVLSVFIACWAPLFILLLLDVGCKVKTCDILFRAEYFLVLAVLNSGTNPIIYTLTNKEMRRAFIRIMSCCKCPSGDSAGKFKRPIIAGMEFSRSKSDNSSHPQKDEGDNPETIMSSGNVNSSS
Sphingosine 1-phosphate receptor 3, sequence (Q99500 whole entry): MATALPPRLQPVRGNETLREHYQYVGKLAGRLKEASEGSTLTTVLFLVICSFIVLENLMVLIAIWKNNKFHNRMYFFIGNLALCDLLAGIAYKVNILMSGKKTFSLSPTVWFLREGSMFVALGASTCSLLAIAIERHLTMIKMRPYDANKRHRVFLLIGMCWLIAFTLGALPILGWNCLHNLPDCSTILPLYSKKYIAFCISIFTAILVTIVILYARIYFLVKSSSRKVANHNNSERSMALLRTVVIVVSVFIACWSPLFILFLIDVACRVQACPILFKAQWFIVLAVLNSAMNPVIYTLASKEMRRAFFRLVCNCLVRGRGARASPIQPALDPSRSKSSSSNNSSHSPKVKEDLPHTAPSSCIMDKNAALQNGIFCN

Regarding `CCCCOc1nc2c(s1)-c1ccc([C@H]3CC[C@](N)(CO)C3)cc1CC2`, the Activity in data set [1] was 26%; in data set [2], 74%; in data set [10], 68%; in data set [11] it was “Toxic”. The ED50 in data set [3] worked out at 1 mg/kg. Moreover, the half-life in data set [4] was 5 h. The results for the Drug metabolism in [5], in data set [7] and in [8] were 34 nM, 20 nM and 4 nM, respectively. In addition, the concentration in data set [6] is 35 nM; in data set [9], 7 nM; in data set [12] it was below 5 nM.

As to `CCCCSc1nc2c(s1)-c1ccc([C@H]3CC[C@](N)(CO)C3)cc1CC2`, the Activity entry is recorded as “Toxic” in data set [13]; 16% in data set [1]; 82% in [2]; 48% in [10]; “Toxic” in [14]. Moreover, the ED50 in data set [3] came out at 2 mg/kg. In addition, the half-life in data set [4] was below 5 h. Moreover, the Drug metabolism in data set [5] is 15 nM; in data set [7] it was 2.3 nM; in data set [8], below 1 nM. The concentration in data set [6] was 9.1 nM; in data set [9] it was 1.4 nM; in data set [12], below 1 nM.

With `CCCCCc1nc2c(s1)-c1ccc([C@H]3CC[C@](N)(COP(=O)(O)O)C3)cc1CC2`, the EC50 is above 3000 nM in data set [15] and 21 nM in data set [18]. The Activity entry in data set [16] and in data set [17] was “Toxic” each time. In addition, in data set [18], the Emax turned out to be 79%.

Turning to `CCCCCC[C@@H]1CCc2cc([C@H]3CC[C@](N)(CO)C3)ccc2C1` [BMS-986104], in data set [19], the half-life was 162 h.

In the case of `CCCCCc1nc2c(s1)-c1ccc([C@H]3CC[C@](N)(CO)C3)cc1CC2`, the Activity entry is recorded as “Non-Toxic” in data set [20]; “Toxic” in data set [21]; 56% in [1]; 33% in data set [2]; “Non-Toxic” in [22]; 83% in data set [10]. Moreover, the ED50 in [3] turned out to be 0.5 mg/kg. Moreover, the half-life in data set [4] was 20 h. Also, the Drug metabolism in data set [5] was found to be 91 nM; in data set [7], 56 nM; in data set [8], 16 nM. Further, the concentration in data set [6] was 100 nM; in [9] it was 55 nM; in data set [12] it was 25 nM.

On to `CCCCOCCOc1nc2c(s1)-c1ccc([C@H]3CC[C@](N)(CO)C3)cc1CC2`, for which the “fold change (FC)” value in data set [23] is 5. The Activity in data set [1] was 82%; in [2], 79%; in data set [10], 87%. Further, the ED50 in [3] amounted to 0.25 mg/kg. Also, in data set [4], the half-life is 20 h. Moreover, the Drug metabolism is 120 nM in data set [5], 58 nM in data set [7] and 18 nM in data set [8]. For the same compound, the concentration amounted to 200 nM in data set [6], 140 nM in data set [9] and 27 nM in [12].
